According to ChEMBL document CHEMBL5136968, “Posttranslational modifications of α-conotoxins: sulfotyrosine and C-terminal amidation stabilise structures and increase acetylcholine receptor binding” (RSC Med Chem, 2021):
Positions of bridges follow the written chain, without caps; N, C: chain ends. Non-standard residues stand in square brackets, D forms with d. Residues, ends and D or L forms follow the SMILES beside them. sY = N[C@@H](Cc1ccc(OS(=O)(=O)O)cc1)C(=O)O

What was measured:
[1] = Displacement of [3H]-epibatidine from Aplysia californica Acetylcholine-binding protein measured after 1 hr by liquid scintillation counter
Method in brief: (§1)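 Recombinant AChBP expressed in E. coli (IPTG induction, 16 °C), coated onto wells at 1 ng μL−1. Incubated 1 h at 4 °C with [3H]-epibatidine (1 nM final) and increasing peptide in PBS with 0.05% BSA. Unbound ligand washed off; bound radioactivity counted by liquid scintillation. One-site competition fit gives Ki. Triplicate, three independent experiments; pKi as mean with 95% CI.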

[2] = molecular target: Acetylcholine-binding protein (Lymnaea stagnalis, UniProt P58154); experiment: Displacement of [3H]-epibatidine from Lymnaea stagnalis Acetylcholine-binding protein measured after 1 hr by liquid scintillation counter; method in brief: as §1
Sequence of Acetylcholine-binding protein (P58154 whole entry): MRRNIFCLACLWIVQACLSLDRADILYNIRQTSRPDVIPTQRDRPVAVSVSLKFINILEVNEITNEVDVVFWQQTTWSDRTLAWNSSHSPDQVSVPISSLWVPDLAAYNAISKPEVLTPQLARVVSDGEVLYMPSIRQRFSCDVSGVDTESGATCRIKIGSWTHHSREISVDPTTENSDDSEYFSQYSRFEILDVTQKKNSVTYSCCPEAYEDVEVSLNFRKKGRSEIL

| SMILES | pKi [1] | Ki [2] [µM] |
| --- | --- | --- |
| CC(C)C[C@@H]1NC(=O)[C@H](CO)NC(=O)[C@@H]2CSSC[C@@H](C(N)=O)NC(=O)[C@H](Cc3ccc(O)cc3)NC(=O)[C@H](CC(=O)O)NC(=O)[C@@H]3CCCN3C(=O)[C@H](CC(N)=O)NC(=O)[C@H](CC(N)=O)NC(=O)[C@H](C)NC(=O)[C@H](C)NC(=O)[C@H](CSSC[C@H](NC(=O)CN)C(=O)N2)NC(=O)[C@@H]2CCCN2C(=O)[C@@H]2CCCN2C1=O (H-GCCSLPPCAANNPDYC-NH2; disulfide 2-8, 3-16) | 8.85 | 9.12 |
| CC(C)C[C@@H]1NC(=O)[C@H](CO)NC(=O)[C@@H]2CSSC[C@@H](C(=O)O)NC(=O)[C@H](Cc3ccc(O)cc3)NC(=O)[C@H](CC(=O)O)NC(=O)[C@@H]3CCCN3C(=O)[C@H](CC(N)=O)NC(=O)[C@H](CC(N)=O)NC(=O)[C@H](C)NC(=O)[C@H](C)NC(=O)[C@H](CSSC[C@H](NC(=O)CN)C(=O)N2)NC(=O)[C@@H]2CCCN2C(=O)[C@@H]2CCCN2C1=O (H-GCCSLPPCAANNPDYC-OH; disulfide 2-8, 3-16) | 7.51 | > 100 |
| CC(C)C[C@@H]1NC(=O)[C@H](CO)NC(=O)[C@@H]2CSSC[C@@H](C(N)=O)NC(=O)[C@H](Cc3ccc(OS(=O)(=O)O)cc3)NC(=O)[C@H](CC(=O)O)NC(=O)[C@@H]3CCCN3C(=O)[C@H](CC(N)=O)NC(=O)[C@H](CC(N)=O)NC(=O)[C@H](C)NC(=O)[C@H](C)NC(=O)[C@H](CSSC[C@H](NC(=O)CN)C(=O)N2)NC(=O)[C@@H]2CCCN2C(=O)[C@@H]2CCCN2C1=O (H-GCCSLPPCAANNPD[sY]C-NH2; disulfide 2-8, 3-16) | 8.92 | 3.8 |
| CC(C)C[C@@H]1NC(=O)[C@H](CO)NC(=O)[C@@H]2CSSC[C@@H](C(=O)O)NC(=O)[C@H](Cc3ccc(OS(=O)(=O)O)cc3)NC(=O)[C@H](CC(=O)O)NC(=O)[C@@H]3CCCN3C(=O)[C@H](CC(N)=O)NC(=O)[C@H](CC(N)=O)NC(=O)[C@H](C)NC(=O)[C@H](C)NC(=O)[C@H](CSSC[C@H](NC(=O)CN)C(=O)N2)NC(=O)[C@@H]2CCCN2C(=O)[C@@H]2CCCN2C1=O (H-GCCSLPPCAANNPD[sY]C-OH; disulfide 2-8, 3-16) | 8.33 | > 100 |
